{"source": "paper PMC2114648", "about": "(The Journal of Cell Biology, 1987)", "key": {"[1]": {"system": "MDCK cells", "format": "in vitro ADME, canine", "method_in_brief": "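MDCK monolayers on nitrocellulose Millicell filters, 5–7 d after plating (1.8–2.0×10^6 cells/well at confluence). Both sides washed with PBS pH 7.4. Chloramine-T-iodinated EGF tracer added to one side at 4°C, then held at 4, 15 or 37°C, with [14C]inulin (50,000 cpm) as leak marker. In a second format, tracer was bound basally 2.5 h at 4°C, washed, and moved to 37°C. Triplicate wells, mean ± SD.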"}, "[2]": {"assay": "Diffusion across nitrocellulose filter of empty chambers", "format": "in vitro ADME", "settings": "empty chamber, nitrocellulose filter without cells; 2 h; ~50,000 cpm tracer"}, "[3]": {"target": "T1, EGF receptor on MDCK cells (Canis lupus familiaris, UniProt A0A8I3RYJ5)", "format": "binding, canine", "settings": "for EGF bound, % of the total tracer added: 4 C, 50,000 cpm [125I]EGF", "method_in_brief": "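Confluent MDCK filter monolayers (1.8–2.0×10^6 cells/well) washed three times with cold PBS. Hepes buffer (50 mM Hepes, 1% BSA, pH 7.4) added both sides. 50,000 cpm [125I]EGF (194 µCi/µg) plus unlabeled EGF 1–200 ng/ml applied to apical or basal side. Incubated 6 h at 4°C, then washed. Filters excised and gamma-counted. Scatchard analysis.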"}, "[4]": {"target": "T1, EGF receptor on MDCK cells", "format": "cell-based, canine", "method_in_brief": "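MDCK monolayers on 0.45-µm nitrocellulose filter chambers, used 5–7 d after plating. Hepes buffer pH 7.4. 50,000 cpm (0.137 ng) chloramine-T-iodinated EGF plus 50,000 cpm [14C]inulin leakage marker added apically or basally. Opposite side sampled every 30 min with buffer replacement. Cumulative counts expressed as % of tracer added. Antibody 1:100 preincubated basally 60 min at 37°C, sampled over 4.5 h. Triplicate wells.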"}, "[5]": {"system": "insulin receptors on MDCK cells", "assay": "[125I]insulin binding to basal or apical surface of MDCK cells", "parameters": "species or system canine", "settings": "Hepes buffer, 15 C"}}, "note": "“And” between values parts separate entries of the source, which are not always exact repeats. Equal values may be shown once. Read-outs that look alike come from different tables or passages of the source.", "data": [{"substance": "epidermal growth factor [EGF]", "values": [{"measurement": "Transport of EGF basal-to-apical at 4 C (in words)", "setting": "[1]; 4 C versus 37 C, mean of triplicate wells", "value": "even further decreased"}, {"measurement": "Transport of EGF basal-to-apical at 15 C (in words)", "setting": "[1]; 15 C versus 37 C, mean of triplicate wells", "value": "markedly decreased"}, {"measurement": "Transport in the apical-to-basal direction (in words)", "setting": "[1]; MDCK monolayer", "value": "No transport"}, {"measurement": "Time to appearance of EGF at the apical surface after warming", "setting": "[1]; pre-bound tracer on basal surface, warmed from 4 C to 37 C", "value": "≤ 15", "unit": "min"}, {"measurement": "Diffusion across the membrane, % of the total added", "setting": "[2]", "value": 22, "unit": "%"}, {"measurement": "EGF bound, % of the total tracer added", "setting": "[3]; apical surface of MDCK cells", "value": "< 1% and 0.8%"}, {"measurement": "EGF bound, % of the total tracer added", "setting": "[3]; basal surface of MDCK cells, binding maximal within 4 h", "value": "6.5% and ~ 6%"}, {"measurement": "Concentration of cold EGF that inhibited binding by 50%", "setting": "[3]; basal surface of MDCK cells, 6 h at 4 C, competition with [125I]EGF", "value": 5, "unit": "ng/mL"}, {"measurement": "Effect of unlabeled EGF on transport of tracer EGF, basal-to-apical", "setting": "[4]; 0.85 nM (5 ng/ml) unlabeled EGF", "value": "substantial de- crease"}, {"measurement": "Effect of unlabeled EGF on transcytosis of labeled EGF, apical-to-basal", "setting": "[4]; 110 nM cold EGF", "value": "no effect"}, {"measurement": "Effect of unlabeled EGF on transcytosis of labeled EGF, basal-to-apical", "setting": "[4]; 110 nM unlabeled EGF", "value": "completely inhibited"}]}, {"substance": "insulin", "values": [{"measurement": "Transport in either direction (in words)", "setting": "[1]; MDCK monolayer, basal-to-apical and apical-to-basal", "value": "not observed"}, {"measurement": "Binding of insulin", "setting": "[5]", "value": "failed to detect binding"}]}]}
